Source: ChEMBL document CHEMBL2390922, “Synthesis and biological evaluation of sulforaphane derivatives as potential antitumor agents” (Eur J Med Chem, 2013)
The source made the active and inactive calls. The calls are words filed in the database; no cut-off is given here.

Legend:
[1] = test system: HCT-116; test: Cytotoxicity against human HCT116 cells after 72 hrs by MTT assay; assay type: functional, cell-based; conditions: HCT-116, 72 h
How it was run: (§1)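 Cells were grown in RPMI-1640 or DMEM with 10% NBS or FBS and 100 U/mL penicillin, at 37 °C under 5% CO₂. After 72 h with a range of compound concentrations, MTT was added for a further 4 h at 37 °C. Formazan was dissolved in DMSO and absorbance read at 570 and 630 nm. Assays ran in triplicate across three independent experiments, and IC₅₀ was calculated for 50% loss of viability.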

[2] = test system: MCF7; test: Cytotoxicity against human MCF7 cells after 72 hrs by MTT assay; assay type: functional, cell-based; conditions: MCF7, 72 h; how it was run: as §1
[3] = Cytotoxicity against human SH-SY5Y cells after 72 hrs by MTT assay; assay type: functional, cell-based; how it was run: as §1
[4] = test system: Vero; test: Cytotoxicity against African green monkey Vero cells after 72 hrs by MTT assay; assay type: cell-based; conditions: Chlorocebus sabaeus
[5] = test system: HepG2; test: Cytotoxicity against human HepG2 cells after 72 hrs by MTT assay; assay type: functional, cell-based; conditions: HepG2, 72 h; how it was run: as §1
[6] = test system: A549; test: Cytotoxicity against human A549 cells after 72 hrs by MTT assay; assay type: functional, cell-based; conditions: A549, 72 h
How it was run: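 After 72 h with a range of compound concentrations, MTT was added for a further 4 h at 37 °C. Formazan was dissolved in DMSO and absorbance read at 570 and 630 nm. Assays ran in triplicate across three independent experiments, and IC₅₀ was calculated for 50% loss of viability.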

[7] = molecular target: T1, Nuclear factor erythroid 2-related factor 2 (Homo sapiens) (UniProt Q16236); test: Activation of NRF2 in human HepG2 cells after 6 hrs by spectrophotometric analysis; assay type: cell-based
T1 sequence (whole entry): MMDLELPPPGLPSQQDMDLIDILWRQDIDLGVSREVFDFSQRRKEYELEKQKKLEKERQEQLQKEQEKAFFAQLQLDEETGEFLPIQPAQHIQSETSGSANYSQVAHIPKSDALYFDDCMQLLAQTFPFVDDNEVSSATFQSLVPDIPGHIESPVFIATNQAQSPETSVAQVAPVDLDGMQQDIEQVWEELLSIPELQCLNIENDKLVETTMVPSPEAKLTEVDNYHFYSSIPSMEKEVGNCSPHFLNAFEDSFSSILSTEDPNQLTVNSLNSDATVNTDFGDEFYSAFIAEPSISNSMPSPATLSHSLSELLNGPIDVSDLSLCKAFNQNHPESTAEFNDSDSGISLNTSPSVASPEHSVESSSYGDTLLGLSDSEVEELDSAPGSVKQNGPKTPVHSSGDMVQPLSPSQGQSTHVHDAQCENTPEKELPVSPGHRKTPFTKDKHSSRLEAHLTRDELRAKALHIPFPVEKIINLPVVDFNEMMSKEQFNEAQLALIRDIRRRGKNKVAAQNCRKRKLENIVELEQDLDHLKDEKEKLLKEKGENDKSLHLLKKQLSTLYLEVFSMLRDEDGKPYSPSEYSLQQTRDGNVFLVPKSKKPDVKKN
How it was run: (§2)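 HepG2 cells treated 2, 4 and 8 h at 20 µM, or 6 h at 5, 10 and 20 µM. Nuclear extracts were prepared by hypotonic lysis and detergent, then 14,000 g spin at 4 °C. Nrf2 DNA-binding was measured by TransAM ELISA: nuclear extract incubated 1 h at room temperature in wells, anti-Nrf2 (1:1000) 1 h, HRP secondary (1:1000), developing solution 2-15 min, stop solution.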

[8] = test system: HepG2; test: Cell cycle arrest in human HepG2 cells assessed as decrease in accumulation at G0/G1 phase after 48 hrs by DAPI staining-based flow cytometric analysis; assay type: functional
How it was run: (§3)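 HepG2 cells were exposed for 48 h to 5, 10 or 20 of each agent, alongside a vehicle control. About […] cells were harvested and washed twice in PBS. DNA content was read by flow cytometry on 10,000 events, giving the percentage of cells in each phase relative to control.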

[9] = test system: HepG2; test: Induction of apoptosis in human HepG2 cells assessed as early apoptotic cells at 20 uM after 48 hrs by Annexin-V-FITC/propidium iodide staining-based flow cytometric analysis (reference value: 0.14%); assay type: functional
[10] = test system: HepG2; test: Induction of apoptosis in human HepG2 cells assessed as late apoptotic cells at 10 uM after 48 hrs by Annexin-V-FITC/propidium iodide staining-based flow cytometric analysis (reference value: 0.29%); assay type: functional
[11] = test system: HepG2; test: Cell cycle arrest in human HepG2 cells assessed as accumulation at G2/M phase at 5 to 20 uM after 48 hrs by DAPI staining-based flow cytometric analysis; assay type: functional
How it was run: (§4)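 HepG2 cells cultured at 37 °C, 5% CO2, exposed 48 h to 5, 10 or 20 µM. Cells harvested, washed twice in PBS, and DNA content of 10,000 events read by flow cytometry. Phase proportions compared with vehicle control; significance at p<0.05 and p<0.01.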

[12] = test system: HepG2; test: Induction of apoptosis in human HepG2 cells assessed as early apoptotic cells at 10 uM after 48 hrs by Annexin-V-FITC/propidium iodide staining-based flow cytometric analysis (reference value: 0.14%); assay type: functional
[13] = test system: HepG2; test: Induction of apoptosis in human HepG2 cells assessed as early apoptotic cells at 5 uM after 48 hrs by Annexin-V-FITC/propidium iodide staining-based flow cytometric analysis (reference value: 0.14%); assay type: functional
[14] = test system: HepG2; test: Cell cycle arrest in human HepG2 cells assessed as accumulation at S phase at 20 uM after 48 hrs by DAPI staining-based flow cytometric analysis relative to control; assay type: functional; how it was run: as §4
[15] = molecular target: T1, Nuclear factor erythroid 2-related factor 2 (Homo sapiens); test: Activation of NRF2 in human HepG2 cells at 20 uM by spectrophotometric analysis; assay type: cell-based; conditions: TDE = time-dependent effect; how it was run: as §2
[16] = test system: HepG2; test: Induction of apoptosis in human HepG2 cells assessed as late apoptotic cells at 20 uM after 48 hrs by Annexin-V-FITC/propidium iodide staining-based flow cytometric analysis (reference value: 0.29%); assay type: functional
[17] = test system: HepG2; test: Induction of apoptosis in human HepG2 cells assessed as late apoptotic cells at 5 uM after 48 hrs by Annexin-V-FITC/propidium iodide staining-based flow cytometric analysis (reference value: 0.29%); assay type: functional
[18] = test system: HepG2; test: Cell cycle arrest in human HepG2 cells assessed as accumulation at S phase after 48 hrs by DAPI staining-based flow cytometric analysis; assay type: functional; how it was run: as §3

Structure (SMILES) | IC50 [1] [µM] | IC50 [2] [µM] | IC50 [3] [µM] | IC50 [4] [µM] | IC50 [5] [µM] | IC50 [6] [µM] | Activity [7] | Activity [8] | Activity [9] [%] | Activity [10] [%] | Activity [11] | Activity [12] [%] | Activity [13] [%] | Activity [14] [%] | Activity [15] | Activity [16] [%] | Activity [17] [%] | Activity [18]
[O-][S+](CCCCN=C=S)Cc1ccco1 (stereo unspecified) | 3.47 | 5.68 | 7.79 | 5.25 | 3.86 | 5.64 | – | – | – | – | – | – | – | – | – | – | – | –
[O-][S+](CCCCN=C=S)Cc1ccccc1 (stereo unspecified) | 3.66 | 3.3 | 5.21 | 4.85 | 2.85 | 7.41 | Dose-dependent effect | Dose-dependent effect | 0.24 | 10.91 | Active | 0.72 | 0.39 | 9.11 | tde | 25.33 | 1.78 | Dose-dependent effect
[O-][S+](CCCN=C=S)Cc1ccccc1 (stereo unspecified) | 15.6 | 7.92 | 8.89 | 10.1 | 9.84 | 11.8 | – | – | – | – | – | – | – | – | – | – | – | –
O=S(=O)(CCCCN=C=S)Cc1ccccc1 | 6.28 | 7.55 | 4.78 | 7.17 | 8.49 | 8.89 | – | – | – | – | – | – | – | – | – | – | – | –
CC(C)[S+]([O-])CCCCCN=C=S (stereo unspecified) | 3.42 | 6.78 | 8.62 | 10.3 | 3.69 | 7.75 | – | – | – | – | – | – | – | – | – | – | – | –
CCC[S+]([O-])CCCCN=C=S (stereo unspecified) | 3.95 | 5.96 | 7.66 | 5.64 | 3.91 | 10.7 | – | – | – | – | – | – | – | – | – | – | – | –
[O-][S+](CCCCCCN=C=S)Cc1ccccc1 (stereo unspecified) | 11.6 | 5.49 | 7.63 | 4.33 | 6.17 | 14.7 | – | – | – | – | – | – | – | – | – | – | – | –
CC(C)C[S+]([O-])CCCCN=C=S (stereo unspecified) | 2.06 | 3.66 | 5.7 | 4.98 | 2.16 | 9.09 | – | – | – | – | – | – | – | – | – | – | – | –
CC(C)[S+]([O-])CCCCN=C=S (stereo unspecified) | 3.74 | 8.82 | 9.42 | 10.4 | 2.05 | 10.4 | – | – | – | – | – | – | – | – | – | – | – | –
[O-][S+](CCCCN=C=S)Cc1ccccn1 (stereo unspecified) | 3.72 | 6.89 | 7.83 | 7.65 | 5.35 | 8.33 | – | – | – | – | – | – | – | – | – | – | – | –
[O-][S+](CCCCN=C=S)C1CCCC1 (stereo unspecified) | 3.14 | 4.45 | 7.14 | 4.6 | 3.64 | 10.1 | – | – | – | – | – | – | – | – | – | – | – | –
[O-][S+](CCCCCN=C=S)Cc1ccccc1 (stereo unspecified) | 5.19 | 3.83 | 7.01 | 5.85 | 3.91 | 6.21 | – | – | – | – | – | – | – | – | – | – | – | –
CC(C)[S+]([O-])CCCN=C=S (stereo unspecified) | 15.9 | 7.93 | 18.1 | 8.25 | 7.14 | 16.7 | – | – | – | – | – | – | – | – | – | – | – | –
CCCC[S+]([O-])CCCCN=C=S (stereo unspecified) | 2.81 | 5.84 | 6.47 | 5.15 | 5.93 | 9.56 | – | – | – | – | – | – | – | – | – | – | – | –
S=C=NCCCCSCc1ccccc1 | 41.5 | 38.3 | 20.7 | 24.9 | 12.6 | 51.3 | – | – | – | – | – | – | – | – | – | – | – | –
O=c1[nH]cc(F)c(=O)[nH]1 [FLUOROURACIL] | 3.24 | 10.1 | 0.97 | 9.71 | – | – | – | – | – | – | – | – | – | – | – | – | – | –
[O-][S+](CCCCN=C=S)Cc1cccs1 (stereo unspecified) | 3.21 | 4.14 | 5.31 | 6.22 | 3.82 | 8.41 | – | – | – | – | – | – | – | – | – | – | – | –
C[S+]([O-])CCCCN=C=S (stereo unspecified) [SULFORAPHANE] | 11.6 | 17.7 | 13.3 | 13.7 | 14.1 | 22 | Dose-dependent effect | Dose-dependent effect | 0.9 | 1.22 | Active | 0.44 | 0.15 | 5.9 | tde | 4.19 | 0.73 | Dose-dependent effect
[O-][S+](CCCCN=C=S)CCc1ccccc1 (stereo unspecified) | 8.02 | 9.33 | 5.6 | 6.82 | 6.97 | 10.2 | – | – | – | – | – | – | – | – | – | – | – | –
[O-][S+](CCCCN=C=S)c1ccccc1 (stereo unspecified) | 4.53 | 7.05 | 8.75 | 4.33 | 6.34 | 23.8 | – | – | – | – | – | – | – | – | – | – | – | –
O=[N+]([O-])c1ccc(C[S+]([O-])CCCCN=C=S)cc1 (stereo unspecified) | 2.83 | 7.77 | 7.23 | 3.36 | 3.18 | 14.3 | – | – | – | – | – | – | – | – | – | – | – | –
COc1ccc(C[S+]([O-])CCCCN=C=S)cc1 (stereo unspecified) | 5.46 | 8.89 | 2.79 | 3.71 | 4.62 | 32.5 | – | – | – | – | – | – | – | – | – | – | – | –
CC(C)[S+]([O-])CCCCCCN=C=S (stereo unspecified) | 9.46 | 9.76 | 7.82 | 7.31 | 7.82 | 12 | – | – | – | – | – | – | – | – | – | – | – | –
CC[S+]([O-])CCCCN=C=S (stereo unspecified) | 3.85 | 8.26 | 9.81 | 7.9 | 5.35 | 10.2 | – | – | – | – | – | – | – | – | – | – | – | –
